The test system of one experiment is HL-60. Description: Cytotoxic activity against human HL60 cells after 69 hrs by MTT assay. Format: functional, cell-based. Conditions: HL-60, 69 h. In a few lines:
(§1)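 Cells were grown in RPMI 1640 with 10% FBS, 2 mM glutamine, penicillin and streptomycin at 37 °C under 5% CO2, then plated. After 24 h, compounds in DMSO were added at 0.39-25 µg/mL, with doxorubicin at 0.01-0.58 µg/mL as positive control. After 69 h, MTT at 0.5 mg/mL was added for 3 h. Formazan was dissolved in DMSO and read at 595 nm. IC50 came from nonlinear regression.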
(In general: Formazan colour is commonly taken as a measure of viable cells.)

The next experiment relates to HCT-8. In words: Cytotoxic activity against human HCT8 cells after 69 hrs by MTT assay. Format: functional, cell-based. Conditions: HCT-8, 69 h. In outline: as §1
The test system of experiment [1] is MDA-MB-435 (Homo sapiens). In words: Cytotoxic activity against human MDA-MB-435 cells after 69 hrs by MTT assay. The settings on record: MDA-MB-435, 69 h.
The subject of another experiment is SF-295. In words: Cytotoxic activity against human SF295 cells after 69 hrs by MTT assay. Type of experiment: functional, cell-based. The settings on record: SF-295, 69 h. In outline: as §1

pIC50: −log10 of the molar value. Where only a bound is given, the exact number is not on record here.

With `C=C/C(C)=C/C[C@]1(C)[C@H]2C[C@@H](OC(C)=O)C=C3[C@H](OC(C)=O)O[C@@H](OC(C)=O)[C@@]32[C@H](OC(=O)c2ccc(O)cc2)C[C@@H]1C` [CASEOBLIQUIN A], the pIC50 (in the experiment with HL-60; in the experiment on HCT-8; in experiment [1]; in the experiment on SF-295) was less than 5.30 throughout.
Regarding `COc1cccc2c1C(=O)c1c(O)c3c(c(O)c1C2=O)C[C@@](O)(C(=O)CO)C[C@@H]3O[C@H]1C[C@H](N)[C@H](O)[C@H](C)O1` [DOXORUBICIN], the negative logarithm of the IC50 (pIC50) (in general, the IC50 on a negative log10 scale, so that one unit is a factor of ten) with HL-60 was 7.15; in the experiment with HCT-8, 5.82; in experiment [1], 6.92; in the experiment with SF-295, 6.12.
As to `C=C/C(C)=C/C[C@]1(C)[C@H]2C[C@H](O)C=C3[C@H](OC(C)=O)O[C@@H](OC(C)=O)[C@@]32[C@H](OC(=O)/C=C/c2ccccc2)C[C@@H]1C`, the pIC50 (in the experiment on HL-60; in the experiment on HCT-8; in experiment [1]; in the experiment with SF-295) was less than 5.30 each time.

The values are drawn from ChEMBL document CHEMBL1154325, “Cytotoxic clerodane diterpenoids from Casearia obliqua” (J Nat Prod, 2009).
